Assay results taken from article PMC2692502 (Journal of Antimicrobial Chemotherapy, 2009).

What was measured:
[1] = Study 2: safety and tolerability; assay type: in vivo, human
Summary of the method: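 Healthy adults (24 enrolled) were randomized 3:2:1 in a single-blind, placebo-controlled, parallel-group design. Groups received test compound 6 mg/kg, 4 mg/kg or placebo as a 2 min peripheral iv injection by syringe driver, once daily for 7 days. All subjects entered the safety analysis. The investigator graded AEs for relatedness (not, unlikely, possibly, probably) and severity. Tabulated AEs were possibly or probably related. Follow-up was 9–11 days after last dose.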

[2] = Study 1: safety and tolerability; assay type: in vivo, human; conditions: Study 1, 6 mg/kg
Summary of the method: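 Healthy adult volunteers in a randomized, open-label, single-dose, two-period crossover. Each received test compound 6 mg/kg as a 30 min iv infusion and as a 2 min peripheral iv injection by syringe driver, in random order, with a 5-day washout. The investigator graded AEs for relatedness (not, unlikely, possibly, probably related) and severity (mild/moderate/severe). Tabulated AEs were possibly or probably related. Follow-up was 1–11 days post-dose.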

[3] = Study 2, 4 mg/kg 2 min iv injection once daily for 7 days, n = 8
[4] = Study 2, 6 mg/kg 2 min iv injection once daily for 7 days, n = 12

CCCCCCCCCC(=O)N[C@@H](Cc1c[nH]c2ccccc12)C(=O)N[C@H](CC(N)=O)C(=O)N[C@@H](CC(=O)O)C(=O)N[C@@H]1C(=O)NCC(=O)N[C@@H](CCCN)C(=O)N[C@@H](CC(=O)O)C(=O)N[C@H](C)C(=O)N[C@@H](CC(=O)O)C(=O)NCC(=O)N[C@H](CO)C(=O)N[C@@H]([C@H](C)CC(=O)O)C(=O)N[C@@H](CC(=O)c2ccccc2N)C(=O)O[C@@H]1C [daptomycin]
Subjects with related adverse event: Infections and infestations [1, 3]: 0 n (%)
Subjects with related adverse event: Nervous system disorders [1, 3]: 1 (13) n (%)
Subjects with related adverse event: dizziness [1, 3]: 0 n (%)
Subjects with related adverse event: dizziness postural [1, 3]: 0 n (%)
Subjects with related adverse event: flatulence [1, 3]: 1 (13) n (%)
Subjects with related adverse event: headache [1, 3]: 0 n (%)
Subjects with related adverse event: lethargy [1, 3]: 1 (13) n (%)
Subjects with related adverse event: nausea [1, 3]: 0 n (%)
Subjects with related adverse event: pain in extremity [1, 3]: 1 (13) n (%)
Subjects with related adverse event: paraesthesia [1, 3]: 0 n (%)
Subjects with related adverse event: upper respiratory tract infection [1, 3]: 0 n (%)
subjects with erythema (local injection-site reaction) [1, 3]: five subjects
Subjects with at least one adverse event possibly or probably related to study drug: Any adverse event [1, 4]: 3 (25) n (%)
Subjects with related adverse event: Gastrointestinal disorders [1, 4]: 0 n (%)
Subjects with related adverse event: Infections and infestations [1, 4]: 0 n (%)
Subjects with related adverse event: Nervous system disorders [1, 4]: 3 (25) n (%)
Subjects with related adverse event: dizziness [1, 4]: 1 (8) n (%)
Subjects with related adverse event: dizziness postural [1, 4]: 1 (8) n (%)
Subjects with related adverse event: flatulence [1, 4]: 0 n (%)
Subjects with related adverse event: headache [1, 4]: 1 (8) n (%)
Subjects with related adverse event: lethargy [1, 4]: 0 n (%)
Subjects with related adverse event: nausea [1, 4]: 0 n (%)
Subjects with related adverse event: pain in extremity [1, 4]: 0 n (%)
Subjects with related adverse event: paraesthesia [1, 4]: 0 n (%)
Subjects with related adverse event: upper respiratory tract infection [1, 4]: 0 n (%)
subjects with erythema (local injection-site reaction) [1, 4]: two subjects
time to resolution of local injection-site reactions ([1]; Study 2, 2 min iv injection, reactions generally mild and transient): ≤ 1 h
serious or other significant AEs ([1]; Study 2, multiple-dose, 24 subjects enrolled (placebo included)): no serious or other significant AEs
local tolerability reaction: mild tenderness ([2]; 2 min iv injection group): one subject
Subjects with at least one adverse event possibly or probably related to study drug: Any adverse event ([2]; 2 min iv injection, n = 16): 4 (25) n (%)
Subjects with related adverse event: Gastrointestinal disorders ([2]; 2 min iv injection, n = 16): 1 (6) n (%)
Subjects with related adverse event: Infections and infestations ([2]; 2 min iv injection, n = 16): 1 (6) n (%)
Subjects with related adverse event: Nervous system disorders ([2]; 2 min iv injection, n = 16): 1 (6) n (%)
Subjects with related adverse event: fatigue ([2]; 2 min iv injection, n = 16): 1 (6) n (%)
Subjects with related adverse event: headache ([2]; 2 min iv injection, n = 16): 1 (6) n (%)
Subjects with related adverse event: nausea ([2]; 2 min iv injection, n = 16): 1 (6) n (%)
Subjects with related adverse event: urinary tract infection ([2]; 2 min iv injection, n = 16): 1 (6) n (%)
local tolerability reaction: mild tenderness ([2]; 30 min iv infusion group): two subjects
local tolerability reaction: pain ([2]; 30 min iv infusion group): one subject
Subjects with at least one adverse event possibly or probably related to study drug: Any adverse event ([2]; 30 min iv infusion, n = 15): 2 (13) n (%)
Subjects with related adverse event: Gastrointestinal disorders ([2]; 30 min iv infusion, n = 15): 0 n (%)
Subjects with related adverse event: Infections and infestations ([2]; 30 min iv infusion, n = 15): 2 (13) n (%)
Subjects with related adverse event: Nervous system disorders ([2]; 30 min iv infusion, n = 15): 0 n (%)
Subjects with related adverse event: fatigue ([2]; 30 min iv infusion, n = 15): 0 n (%)
Subjects with related adverse event: headache ([2]; 30 min iv infusion, n = 15): 0 n (%)
Subjects with related adverse event: nausea ([2]; 30 min iv infusion, n = 15): 0 n (%)
Subjects with related adverse event: urinary tract infection ([2]; 30 min iv infusion, n = 15): 2 (13) n (%)
serious or severe AEs or deaths ([2]; both regimens): no serious or severe AEs or deaths were reported
tolerability ([2]; both regimens): well tolerated
total AEs reported ([2]; both regimens, 16 subjects): 21
AEs of mild severity ([2]; both regimens, of 21 AEs): Nineteen
